# Data published in ChEMBL document CHEMBL5608261, “Pharmacophore Establishment and Optimization of Saturated 1,6-Naphthyridine-Fused Quinazolinones that Inhibit Meningoencephalitis-Causing Naegleria fowleri” (J Med Chem, 2024).
# The source made the active and inactive calls. The calls are words filed in the database; no cut-off is given here.
# Legend:
# [1] = Drug concentration in female CD-1 mouse plasma at 11 mg/kg, iv measured after 0.5 hrs by LC-MS/MS analysis; format: ADME, organism-based
# Method in brief: (§1)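 Female CD-1 mice (n = 3/group) received one bolus of 11 mg/kg (actual dose; 10 mg/kg intended) IV or PO. Plasma was sampled at six time points over 12 h, and brain homogenate was taken at the 12 h end point. […] Mean ± SD.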
# [2] = Kinetic solubility of compound at pH 7.4 incubated for 24 hrs by HPLC analysis; format: physicochemical; conditions: buffer, pH 7.4, read-out: Kinetic_solubility
# Naegleria fowleri [3] = assay: Anti-ameobic activity against Naegleria fowleri Nf69 (ATCC 30215) trophozoites assessed as inhibition of amoeba growth incubated for 48 hrs by CellTiter-Glo assay; format: functional, organism-based; conditions: Naegleria fowleri, Nf69 (ATCC 30215), 48 h
# Method in brief: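 Axenic Nf69 trophozoites were seeded at 1 × 10^4 cells/mL in Nelson's complete medium with 10% heat-inactivated FBS. Compound was added at 20 to 0.375 μM (lower ranges for very potent compounds), with vehicle controls, for 48 h at 37 °C and 5% CO2. CellTiter-Glo luminescence gave % growth inhibition versus controls, and triplicate means were fitted to dose–response curves for EC50.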
# SH-SY5Y = assay: Cytotoxicity against human SH-SY5Y cells assessed as reduction in cell viability incubated for 72 hrs by CellTiter-Glo assay; format: toxicity, cell-based; conditions: sh-sy5y, 72 h
# Method in brief: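 SH-SY5Y cells at 2000 per well attached overnight at 37 °C. Compound from 20 mM DMSO stocks was added in triplicate as a dose series starting at 20 μM, with doxorubicin as positive control.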
# [4] = Selectivity index, ratio of CC50 for cytotoxicity against human SH-SY5Y cells to EC50 for anti-amoebic activity against Naegleria fowleri Nf69 (ATCC 30215) assessed as inhibition of amoeba growth; format: toxicity, cell-based; conditions: SH-SY5Y cells, read-out: Ratio CC50/EC50
# [5] = Metabolic stability in CD-1 mouse liver microsomes assessed as half-life incubated for 60 mins by LC-MS/MS analysis; format: ADME, Microsome; conditions: 1 h
# Method in brief: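 Half-life measured in CD-1 mouse liver microsomes with NADPH over a 60 min exposure.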
# Naegleria fowleri [6] = assay: Anti-ameobic activity against Naegleria fowleri TY (ATCC 30107) trophozoites assessed as inhibition of amoeba growth incubated for 48 hrs by CellTiter-Glo assay; format: functional, organism-based
# Method in brief: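 TY strain (ATCC 30107) trophozoites, seeded at 1 × 10^4 cells/mL, were exposed 48 h (37 °C, 5% CO2) to vehicle or compound, with concentrations initially 20 to 0.375 μM. CellTiter-Glo luminescence gave % growth inhibition versus controls. EC50 was fit from triplicate runs (n = 3, ± SEM).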
# [7] = Metabolic stability in human liver microsomes assessed as half-life; format: ADME, Microsome
# [8] = Protein binding in CD-1 mouse plasma incubated for 4 hrs by equilibrium dialysis based LC-MS/MS analysis; format: ADME, cell-free; conditions: mouse, 4 h
# [9] = Half-life in female CD-1 mouse at 11 mg/kg, iv measured after 12 hrs by LC-MS/MS analysis; format: ADME, organism-based; conditions: in vivo; method in brief: as §1
# [10] = Half-life in female CD-1 mouse at 11 mg/kg, po measured after 12 hrs by LC-MS/MS analysis; format: ADME, organism-based; conditions: in vivo; method in brief: as §1
# [11] = Volume of distribution in female CD-1 mouse at 11 mg/kg, iv measured after 12 hrs by LC-MS/MS analysis; format: ADME, organism-based; conditions: in vivo; method in brief: as §1
# [12] = AUCinfinity in female CD-1 mouse at 11 mg/kg, iv measured after 12 hrs by LC-MS/MS analysis; format: ADME, organism-based; conditions: in vivo; method in brief: as §1
# [13] = AUCinfinity in female CD-1 mouse at 11 mg/kg, po measured after 12 hrs by LC-MS/MS analysis; format: ADME, organism-based; conditions: in vivo; method in brief: as §1
# [14] = Drug concentration in female CD-1 mouse plasma at 11 mg/kg, po measured after 0.5 hrs by LC-MS/MS analysis; format: ADME, organism-based; method in brief: as §1
# [15] = Drug concentration in female CD-1 mouse plasma at 11 mg/kg, iv measured after 2 hrs by LC-MS/MS analysis; format: ADME, organism-based; method in brief: as §1
# [16] = Drug concentration in female CD-1 mouse plasma at 11 mg/kg, po measured after 2 hrs by LC-MS/MS analysis; format: ADME, organism-based; method in brief: as §1
# [17] = Drug concentration in female CD-1 mouse plasma at 11 mg/kg, iv measured after 4 hrs by LC-MS/MS analysis; format: ADME, organism-based; method in brief: as §1
# [18] = Drug concentration in female CD-1 mouse plasma at 11 mg/kg, po measured after 4 hrs by LC-MS/MS analysis; format: ADME, organism-based; method in brief: as §1
# [19] = Drug concentration in female CD-1 mouse plasma at 11 mg/kg, iv measured after 8 hrs by LC-MS/MS analysis; format: ADME, organism-based; method in brief: as §1
# [20] = Drug concentration in female CD-1 mouse plasma at 11 mg/kg, po measured after 8 hrs by LC-MS/MS analysis; format: ADME, organism-based; method in brief: as §1
# [21] = Drug concentration in female CD-1 mouse plasma at 11 mg/kg, iv measured after 12 hrs by LC-MS/MS analysis; format: ADME, organism-based; method in brief: as §1
# [22] = Drug concentration in female CD-1 mouse plasma at 11 mg/kg, po measured after 12 hrs by LC-MS/MS analysis; format: ADME, organism-based; method in brief: as §1
# [23] = Drug concentration in female CD-1 mouse plasma at 44 mg/kg, ip measured after 2 hrs by LC-MS/MS analysis; format: ADME, organism-based
# Method in brief: (§2)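 Female CD-1 mice (n = 3/group) received one intraperitoneal bolus of 44 mg/kg (actual dose; 50 mg/kg intended). Plasma was sampled at 2 and 4 h and brain homogenate at 4 h. Brain-to-plasma ratio = brain over plasma concentration at 4 h. Mean ± SD.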
# [24] = Drug concentration in female CD-1 mouse brain at 11 mg/kg, po measured after 12 hrs by LC-MS/MS analysis; format: ADME, organism-based; conditions: read-out: Ct; method in brief: as §1
# [25] = Drug concentration in female CD-1 mouse brain at 11 mg/kg, iv measured after 12 hrs by LC-MS/MS analysis; format: ADME, organism-based; conditions: read-out: Ct; method in brief: as §1
# [26] = Drug concentration in female CD-1 mouse brain at 44 mg/kg, ip measured after 4 hrs by LC-MS/MS analysis; format: ADME, organism-based; conditions: read-out: Ct; method in brief: as §2
# [27] = Ratio of drug concentration in female CD-1 mouse brain to plasma at 44 mg/kg, ip measured after 4 hrs by LC-MS/MS analysis; format: ADME, organism-based; method in brief: as §2
# [28] = Oral bioavailability in female CD-1 mouse at 11 mg/kg measured after 12 hrs by LC-MS/MS analysis; format: ADME, organism-based; conditions: in vivo; method in brief: as §1
# Naegleria fowleri [29] = assay: Anti-ameobic activity against Naegleria fowleri Nf69 (ATCC 30215) trophozoites infected in female CD-1 mouse model assessed as reduction in infection at 11 mg/kg, ip pre-infected for 48 hrs from day 0 followed by twice daily compound administration from day 2 to day 6 and […]; format: functional, organism-based; conditions: time 6.0 day
# Naegleria fowleri [30] = assay: Anti-ameobic activity against Naegleria fowleri Nf69 (ATCC 30215) trophozoites infected in female CD-1 mouse model assessed as median survival day at 11 mg/kg, ip pre-infected for 48 hrs from day 0 followed by twice daily compound administration from day 2 to day 6 and measured on day 14 post-infection (reference value: 5.4 day ); format: functional; conditions: time 13 day
# Method in brief: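 Female CD-1 mice (n = 6/group) were infected intranasally with Nf69 trophozoites on day 0. After a 48 h establishment period, they received IP dosing at 11 mg/kg twice daily for 5 days. Infected controls received vehicle only. The study lasted 14 days, with Kaplan–Meier survival, and the brains of survivors were cultured for viable amoeba.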
# [31] = Toxicity in female CD-1 mouse infected with Naegleria fowleri Nf69 (ATCC 30215) trophozoites assessed as adverse effect at 50 mg/kg, ip pre-infected for 48 hrs from day 0 followed by single bolus compound administration from day 2 to day 6 and measured on day 14 post-infection; format: organism-based; conditions: in vivo, 312 h, time 13 day
# [32] = Drug concentration in CD-1 mouse brain infected with Naegleria fowleri Nf69 (ATCC 30215) trophozoites assessed as adverse effect at 50 mg/kg, ip pre-infected for 48 hrs from day 0 followed by single bolus compound administration from day 2 to day 6 and measured on day 14 post-infection; format: ADME, organism-based; conditions: time 13 day, read-out: Ct
structure (smiles),measurement,setting,value
COc1cc2nc3n(c(=O)c2cc1Cl)CC[C@H]1[C@H]3CCCN1CC1COC1,concentration at 0.5 h,[1],2110 ng/mL
same,solubility kinetic at 24 h,[2],23.9 µM
same,EC50,Naegleria fowleri [3],12 nM
same,CC50,SH-SY5Y,2300 nM
same,selectivity ratio,[4],192
same,t1/2,[5],0.803 h
same,EC50,Naegleria fowleri [6],14 nM
same,t1/2,[7],1.54 h
same,PPB,[8],74%
same,t1/2,[9],1 h
same,t1/2,[10],1.1 h
same,Vd,[11],3.7 L/kg
same,AUC,[12],5010 ng·h/mL
same,AUC,[13],1920 ng·h/mL
same,concentration at 0.5 h,[14],469 ng/mL
same,concentration at 2 h,[15],882 ng/mL
same,concentration at 2 h,[16],459 ng/mL
same,concentration at 4 h,[17],281 ng/mL
same,concentration at 4 h,[18],254 ng/mL
same,concentration at 8 h,[19],18.1 ng/mL
same,concentration at 8 h,[20],21.1 ng/mL
same,concentration at 12 h,[21],2.6 ng/mL
same,concentration at 12 h,[22],2 ng/mL
same,concentration at 2 h,[23],3850 ng/mL
same,concentration at 12 h,[24],10.4 ng/g
same,concentration at 12 h,[25],13.3 ng/g
same,concentration at 4 h,[26],9090 ng/g
same,BPR,[27],4.7
same,F,[28],38%
same,Activity,Naegleria fowleri [29],inactive
same,MSD,Naegleria fowleri [30],6.1 days
same,Activity,[31],Non-Toxic
same,concentration at 312 h,[32],~20 µM
